# Measured values taken from ChEMBL document CHEMBL1158481, “Adenine-based acyclic nucleotides as novel P2X3 receptor ligands” (J Med Chem, 2009).
# The source made the active and inactive calls. The rule behind the calls is not given here.
# Assays:
# Details in all cases: HEK293
# [1] = target: T1, P2X purinoceptor 3 (Rattus norvegicus) (UniProt P49654); assay: Agonist activity at rat P2X3 receptor expressed in HEK cells assessed as induction of inward current at 100 uM by patch clamp method relative to alpha, beta-meATP; type: functional, cell-based
# T1 sequence (whole entry): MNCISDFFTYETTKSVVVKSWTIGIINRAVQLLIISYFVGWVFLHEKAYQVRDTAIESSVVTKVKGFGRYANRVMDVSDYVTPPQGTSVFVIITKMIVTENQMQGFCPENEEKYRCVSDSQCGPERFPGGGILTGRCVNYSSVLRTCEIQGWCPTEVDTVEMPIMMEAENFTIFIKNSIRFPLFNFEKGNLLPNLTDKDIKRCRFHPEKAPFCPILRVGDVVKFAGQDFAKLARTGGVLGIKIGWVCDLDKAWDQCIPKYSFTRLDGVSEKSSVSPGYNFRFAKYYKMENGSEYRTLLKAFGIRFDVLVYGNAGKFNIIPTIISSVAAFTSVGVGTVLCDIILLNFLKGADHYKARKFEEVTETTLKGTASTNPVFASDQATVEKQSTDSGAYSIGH
# Outline: (§1)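 HEK 293T cells transiently transfected with rat P2X3 (calcium phosphate), recorded 48 h post-transfection by whole-cell patch clamp at -60 mV in HEPES-buffered saline pH 7.4, CsCl pipette. Compound applied at 100 μM by rapid superfusion; inward current compared with averaged control current from ≥3 applications of α,β-meATP 100 μM for 2 s, 5 min apart.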
# [2] = target: T1, P2X purinoceptor 3 (Rattus norvegicus); assay: Activity at rat P2X3 receptor expressed in HEK cells assessed as induction of inward current at 100 uM by patch clamp method; type: cell-based; outline: as §1
# [3] = target: T1, P2X purinoceptor 3 (Rattus norvegicus); assay: Antagonist activity at rat P2X3 receptor expressed in HEK cells assessed as inhibition of alpha, beta-meATP-induced inward current at 100 uM by patch clamp method; type: functional, cell-based; design: scale not given: the % may be the effect or the level left
# Outline: (§2)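 Rat P2X3 subunit plasmid transfected (calcium phosphate) into HEK 293T cells, used 48 h later. Whole-cell clamp at -60 mV, fast superfusion; acyclic nucleotide (100 μM) preapplied 20 s, then α,β-meATP 100 μM for 2 s. Peak inward current expressed as % of control α,β-meATP response; n=7 cells, mean ± SEM, paired t or Mann-Whitney test.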
# [4] = target: T1, P2X purinoceptor 3 (Rattus norvegicus); assay: Activity at rat P2X3 receptor expressed in HEK cells assessed as depression of amplitude current subsequent response to alpha, beta-meATP by patch clamp method relative to control; type: cell-based; outline: as §2
# [5] = target: T1, P2X purinoceptor 3 (Rattus norvegicus); assay: Activity at rat P2X3 receptor expressed in HEK cells assessed inhibition of alpha, beta-meATP induced response by patch clamp method; type: cell-based; outline: as §2
# [6] = target: T1, P2X purinoceptor 3 (Rattus norvegicus); assay: Agonist activity at rat P2X3 receptor expressed in HEK cells assessed as induction of alpha, beta-meATP inward current at 100 uM pretreated before alpha, beta-meATP induction by patch clamp method; type: functional, cell-based; outline: as §2
SMILES,Activity [1],Activity [2],other results
Nc1nc(Cl)nc2c1ncn2CCCCOP(=O)(O)OP(=O)(O)OP(=O)(O)O,30%,–,–
Nc1nc(OCCc2ccccc2)nc2c1ncn2CCCCOP(=O)(O)O,inactive,–,Activity [3]: 20%
Nc1nc(I)nc2c1ncn2CCCCOP(=O)(O)O,inactive,inactive,Activity [4]: 80%; Activity [3]: 20%
Nc1nc(OCCc2ccccc2)nc2c1ncn2CCCCOP(=O)(O)OP(=O)(O)OP(=O)(O)O,Active,–,–
Nc1ncnc2c1ncn2CCCCOP(=O)(O)O,inactive,–,–
Nc1ncnc2c1ncn2CCCCOP(=O)(O)OP(=O)(O)OP(=O)(O)O,36%,–,–
"Nc1ncnc2c1ncn2[C@@H]1O[C@H](COP(=O)(O)CP(=O)(O)OP(=O)(O)O)[C@@H](O)[C@H]1O (single isomer, unassigned)",–,Active,–
CCCCC#Cc1nc(N)c2ncn(CCCCOP(=O)(O)O)c2n1,inactive,inactive,Activity [3]: 20%
Nc1nc(Cl)nc2c1ncn2CCCCOP(=O)(O)O,inactive,–,Activity [3]: 20%
CCCCC#Cc1nc(N)c2ncn(CCCCOP(=O)(O)OP(=O)(O)OP(=O)(O)O)c2n1,38%,Active,Activity [5]: Active
Nc1nc(OCCc2ccccc2)nc2c1ncn2CCCCOP(=O)(O)OP(=O)(O)O,Active,–,–

# More lines, main results first:
Activity [1],Activity [2],SMILES,other results
Active,Active,Nc1nc(N)c2ncn(CCCCOP(=O)(O)OP(=O)(O)O)c2n1,–
inactive,inactive,Nc1nc(N)c2ncn(CCCCOP(=O)(O)O)c2n1,Activity [3]: 20%
60%,Active,Nc1nc(I)nc2c1ncn2CCCCOP(=O)(O)OP(=O)(O)OP(=O)(O)O,Activity [5]: Active
25%,Active,Nc1nc(N)c2ncn(CCCCOP(=O)(O)OP(=O)(O)OP(=O)(O)O)c2n1,Activity [6]: 17%
Active,–,Nc1nc(Cl)nc2c1ncn2CCCCOP(=O)(O)OP(=O)(O)O,–
32%,–,Nc1ncnc2c1ncn2CCCCOP(=O)(O)OP(=O)(O)O,–
